What was measured:
Type in all cases: subcellular
[1] = biological target: Mitogen-activated protein kinase 3 (Homo sapiens, UniProt P27361); assay: Inhibition of ERK1 in human HeLa cells lysate pre incubated for 15 mins followed by ATP acyl phosphate probe addition and measured after 10 mins by LC-MS/MS analysis
IKK epsilon/TBK1 = IKK epsilon/TBK1 (Homo sapiens, UniProt Q14164+Q9UHD2); assay: Inhibition of IKKE/TBK1 in human HeLa cells lysate pre incubated for 15 mins followed by ADP acyl phosphate probe addition and measured after 10 mins by LC-MS/MS analysis
[2] = biological target: Cyclin-dependent kinase 15 (Homo sapiens, UniProt Q96Q40); assay: Inhibition of PFTAIRE2 in human HeLa cells lysate pre incubated for 15 mins followed by ADP acyl phosphate probe addition and measured after 10 mins by LC-MS/MS analysis
[3] = biological target: T1, STE20-related kinase adapter protein beta (Homo sapiens) (UniProt Q9C0K7); assay: Inhibition of ALS2CR2 in human HeLa cells lysate at 2 uM pre incubated for 15 mins followed by ADP acyl phosphate probe addition and measured after 10 mins by LC-MS/MS analysis relative to control; settings: time 25.0 min
T1 sequence (whole entry): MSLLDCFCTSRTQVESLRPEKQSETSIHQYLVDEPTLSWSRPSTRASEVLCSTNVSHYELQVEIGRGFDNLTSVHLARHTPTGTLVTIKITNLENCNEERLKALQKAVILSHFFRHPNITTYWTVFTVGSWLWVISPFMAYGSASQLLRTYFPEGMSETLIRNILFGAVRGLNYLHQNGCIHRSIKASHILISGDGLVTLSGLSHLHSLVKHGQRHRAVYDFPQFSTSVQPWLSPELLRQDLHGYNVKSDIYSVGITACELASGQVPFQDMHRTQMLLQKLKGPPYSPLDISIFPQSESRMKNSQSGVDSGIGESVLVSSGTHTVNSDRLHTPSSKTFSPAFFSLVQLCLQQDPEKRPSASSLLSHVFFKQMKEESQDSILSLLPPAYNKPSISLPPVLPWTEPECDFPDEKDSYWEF
Outline: (§1)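 HeLa cell lysates (5 mg/mL total protein) were preincubated with inhibitor at 0, 0.8, 2, 10 or 50 μM for 15 min. ATP or ADP acylphosphate probe was then added (5 μM final) for 10 min, and reactions were stopped with urea. Up to four fragment ions per kinase probe-peptide were quantified by targeted MS. % inhibition was taken relative to untreated lysate. Run in duplicate.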

[4] = biological target: T2, Phosphatidylinositol 5-phosphate 4-kinase type-2 alpha (Homo sapiens) (UniProt P48426); assay: Inhibition of PIP5K2A LIP site in human HeLa cells lysate at 10 uM pre incubated for 15 mins followed by ADP acyl phosphate probe addition and measured after 10 mins by LC-MS/MS analysis relative to control; settings: time 25.0 min
T2 sequence (whole entry): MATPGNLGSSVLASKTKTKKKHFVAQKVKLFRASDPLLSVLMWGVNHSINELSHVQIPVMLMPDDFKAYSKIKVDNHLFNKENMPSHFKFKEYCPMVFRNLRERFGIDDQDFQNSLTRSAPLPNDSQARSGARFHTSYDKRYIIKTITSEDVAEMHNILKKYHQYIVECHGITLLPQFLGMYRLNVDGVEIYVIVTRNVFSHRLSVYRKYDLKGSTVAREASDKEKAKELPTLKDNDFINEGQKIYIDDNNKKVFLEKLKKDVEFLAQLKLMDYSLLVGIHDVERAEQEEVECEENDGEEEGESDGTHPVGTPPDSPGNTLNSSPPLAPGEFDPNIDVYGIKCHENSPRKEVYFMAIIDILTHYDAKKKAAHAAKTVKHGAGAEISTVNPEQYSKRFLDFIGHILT

[5] = biological target: Tyrosine-protein kinase ABL (Homo sapiens, UniProt P00519+P42684); assay: Inhibition of ABL1/2 in human HeLa cells lysate pre incubated for 15 mins followed by ATP acyl phosphate probe addition and measured after 10 mins by LC-MS/MS analysis; outline: as §1
[6] = biological target: Serine/threonine-protein kinase ATR (Homo sapiens, UniProt Q13535); assay: Inhibition of ATR in human HeLa cells lysate at 10 uM pre incubated for 15 mins followed by ATP acyl phosphate probe addition and measured after 10 mins by LC-MS/MS analysis relative to control; settings: time 25.0 min
Outline: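 KiNativ-type profiling in HeLa lysate (5 mg/mL total protein). Lysate preincubated 15 min with inhibitor at 50, 10, 2, 0.8 or 0 μM, then ATP or ADP acylphosphate probe added (5 μM final) for 10 min. Reaction stopped with urea and analysed by targeted MS, using up to four fragment ions per kinase peptide-probe conjugate. % inhibition calculated against untreated lysate. Duplicate reactions.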

[7] = biological target: Interleukin-1 receptor-associated kinase 4 (Homo sapiens, UniProt Q9NWZ3); assay: Inhibition of IRAK4 in human HeLa cells lysate pre incubated for 15 mins followed by ADP acyl phosphate probe addition and measured after 10 mins by LC-MS/MS analysis
[8] = biological target: Serine/threonine-protein kinase SMG1 (Homo sapiens, UniProt Q96Q15); assay: Inhibition of SMG1 in human HeLa cells lysate at 50 uM pre incubated for 15 mins followed by ATP acyl phosphate probe addition and measured after 10 mins by LC-MS/MS analysis relative to control; settings: time 25.0 min
[9] = biological target: Ribosomal protein S6 kinase alpha-3 (Homo sapiens, UniProt P51812); assay: Inhibition of RSK2 domain 1 active form in human HeLa cells lysate at 50 uM pre incubated for 15 mins followed by ATP acyl phosphate probe addition and measured after 10 mins by LC-MS/MS analysis relative to control; settings: time 25.0 min
eIF-2-alpha kinase GCN2 = eIF-2-alpha kinase GCN2 (Homo sapiens, UniProt Q9P2K8); assay: Inhibition of GCN2 in human HeLa cells lysate at 2 uM pre incubated for 15 mins followed by ATP acyl phosphate probe addition and measured after 10 mins by LC-MS/MS analysis relative to control; settings: time 25.0 min
[10] = biological target: T3, Serine/threonine-protein kinase Sgk3 (Homo sapiens) (UniProt Q96BR1); assay: Inhibition of SGK3 in human HeLa cells lysate at 2 uM pre incubated for 15 mins followed by ATP acyl phosphate probe addition and measured after 10 mins by LC-MS/MS analysis relative to control; settings: time 25.0 min
T3 sequence (whole entry): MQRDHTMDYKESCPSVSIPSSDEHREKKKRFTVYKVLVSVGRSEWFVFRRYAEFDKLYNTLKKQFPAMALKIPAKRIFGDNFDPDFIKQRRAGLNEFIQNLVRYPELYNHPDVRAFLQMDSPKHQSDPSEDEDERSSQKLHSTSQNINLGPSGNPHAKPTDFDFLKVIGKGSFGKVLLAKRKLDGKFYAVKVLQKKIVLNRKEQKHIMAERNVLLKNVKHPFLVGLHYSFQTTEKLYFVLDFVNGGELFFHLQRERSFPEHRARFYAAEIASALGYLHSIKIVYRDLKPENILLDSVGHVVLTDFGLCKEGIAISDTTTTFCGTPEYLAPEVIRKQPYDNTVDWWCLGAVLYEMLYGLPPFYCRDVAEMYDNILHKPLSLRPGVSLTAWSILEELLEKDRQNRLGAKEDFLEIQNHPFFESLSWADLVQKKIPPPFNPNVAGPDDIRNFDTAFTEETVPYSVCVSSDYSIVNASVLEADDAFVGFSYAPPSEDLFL

Chain of Mitogen-activated protein kinase 3 (P27361 whole entry): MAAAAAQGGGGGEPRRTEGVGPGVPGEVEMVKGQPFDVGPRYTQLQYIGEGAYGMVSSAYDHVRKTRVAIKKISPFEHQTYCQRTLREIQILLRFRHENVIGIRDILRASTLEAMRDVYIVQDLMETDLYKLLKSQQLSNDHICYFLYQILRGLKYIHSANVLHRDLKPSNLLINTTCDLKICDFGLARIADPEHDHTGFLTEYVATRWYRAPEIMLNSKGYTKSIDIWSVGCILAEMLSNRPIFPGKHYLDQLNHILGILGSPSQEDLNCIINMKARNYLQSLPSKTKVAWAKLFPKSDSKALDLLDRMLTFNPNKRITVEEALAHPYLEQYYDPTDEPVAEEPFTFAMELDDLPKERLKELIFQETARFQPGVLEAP
Chain of Serine/threonine-protein kinase ATR (Q13535 whole entry, looked up, the tested form may be a part): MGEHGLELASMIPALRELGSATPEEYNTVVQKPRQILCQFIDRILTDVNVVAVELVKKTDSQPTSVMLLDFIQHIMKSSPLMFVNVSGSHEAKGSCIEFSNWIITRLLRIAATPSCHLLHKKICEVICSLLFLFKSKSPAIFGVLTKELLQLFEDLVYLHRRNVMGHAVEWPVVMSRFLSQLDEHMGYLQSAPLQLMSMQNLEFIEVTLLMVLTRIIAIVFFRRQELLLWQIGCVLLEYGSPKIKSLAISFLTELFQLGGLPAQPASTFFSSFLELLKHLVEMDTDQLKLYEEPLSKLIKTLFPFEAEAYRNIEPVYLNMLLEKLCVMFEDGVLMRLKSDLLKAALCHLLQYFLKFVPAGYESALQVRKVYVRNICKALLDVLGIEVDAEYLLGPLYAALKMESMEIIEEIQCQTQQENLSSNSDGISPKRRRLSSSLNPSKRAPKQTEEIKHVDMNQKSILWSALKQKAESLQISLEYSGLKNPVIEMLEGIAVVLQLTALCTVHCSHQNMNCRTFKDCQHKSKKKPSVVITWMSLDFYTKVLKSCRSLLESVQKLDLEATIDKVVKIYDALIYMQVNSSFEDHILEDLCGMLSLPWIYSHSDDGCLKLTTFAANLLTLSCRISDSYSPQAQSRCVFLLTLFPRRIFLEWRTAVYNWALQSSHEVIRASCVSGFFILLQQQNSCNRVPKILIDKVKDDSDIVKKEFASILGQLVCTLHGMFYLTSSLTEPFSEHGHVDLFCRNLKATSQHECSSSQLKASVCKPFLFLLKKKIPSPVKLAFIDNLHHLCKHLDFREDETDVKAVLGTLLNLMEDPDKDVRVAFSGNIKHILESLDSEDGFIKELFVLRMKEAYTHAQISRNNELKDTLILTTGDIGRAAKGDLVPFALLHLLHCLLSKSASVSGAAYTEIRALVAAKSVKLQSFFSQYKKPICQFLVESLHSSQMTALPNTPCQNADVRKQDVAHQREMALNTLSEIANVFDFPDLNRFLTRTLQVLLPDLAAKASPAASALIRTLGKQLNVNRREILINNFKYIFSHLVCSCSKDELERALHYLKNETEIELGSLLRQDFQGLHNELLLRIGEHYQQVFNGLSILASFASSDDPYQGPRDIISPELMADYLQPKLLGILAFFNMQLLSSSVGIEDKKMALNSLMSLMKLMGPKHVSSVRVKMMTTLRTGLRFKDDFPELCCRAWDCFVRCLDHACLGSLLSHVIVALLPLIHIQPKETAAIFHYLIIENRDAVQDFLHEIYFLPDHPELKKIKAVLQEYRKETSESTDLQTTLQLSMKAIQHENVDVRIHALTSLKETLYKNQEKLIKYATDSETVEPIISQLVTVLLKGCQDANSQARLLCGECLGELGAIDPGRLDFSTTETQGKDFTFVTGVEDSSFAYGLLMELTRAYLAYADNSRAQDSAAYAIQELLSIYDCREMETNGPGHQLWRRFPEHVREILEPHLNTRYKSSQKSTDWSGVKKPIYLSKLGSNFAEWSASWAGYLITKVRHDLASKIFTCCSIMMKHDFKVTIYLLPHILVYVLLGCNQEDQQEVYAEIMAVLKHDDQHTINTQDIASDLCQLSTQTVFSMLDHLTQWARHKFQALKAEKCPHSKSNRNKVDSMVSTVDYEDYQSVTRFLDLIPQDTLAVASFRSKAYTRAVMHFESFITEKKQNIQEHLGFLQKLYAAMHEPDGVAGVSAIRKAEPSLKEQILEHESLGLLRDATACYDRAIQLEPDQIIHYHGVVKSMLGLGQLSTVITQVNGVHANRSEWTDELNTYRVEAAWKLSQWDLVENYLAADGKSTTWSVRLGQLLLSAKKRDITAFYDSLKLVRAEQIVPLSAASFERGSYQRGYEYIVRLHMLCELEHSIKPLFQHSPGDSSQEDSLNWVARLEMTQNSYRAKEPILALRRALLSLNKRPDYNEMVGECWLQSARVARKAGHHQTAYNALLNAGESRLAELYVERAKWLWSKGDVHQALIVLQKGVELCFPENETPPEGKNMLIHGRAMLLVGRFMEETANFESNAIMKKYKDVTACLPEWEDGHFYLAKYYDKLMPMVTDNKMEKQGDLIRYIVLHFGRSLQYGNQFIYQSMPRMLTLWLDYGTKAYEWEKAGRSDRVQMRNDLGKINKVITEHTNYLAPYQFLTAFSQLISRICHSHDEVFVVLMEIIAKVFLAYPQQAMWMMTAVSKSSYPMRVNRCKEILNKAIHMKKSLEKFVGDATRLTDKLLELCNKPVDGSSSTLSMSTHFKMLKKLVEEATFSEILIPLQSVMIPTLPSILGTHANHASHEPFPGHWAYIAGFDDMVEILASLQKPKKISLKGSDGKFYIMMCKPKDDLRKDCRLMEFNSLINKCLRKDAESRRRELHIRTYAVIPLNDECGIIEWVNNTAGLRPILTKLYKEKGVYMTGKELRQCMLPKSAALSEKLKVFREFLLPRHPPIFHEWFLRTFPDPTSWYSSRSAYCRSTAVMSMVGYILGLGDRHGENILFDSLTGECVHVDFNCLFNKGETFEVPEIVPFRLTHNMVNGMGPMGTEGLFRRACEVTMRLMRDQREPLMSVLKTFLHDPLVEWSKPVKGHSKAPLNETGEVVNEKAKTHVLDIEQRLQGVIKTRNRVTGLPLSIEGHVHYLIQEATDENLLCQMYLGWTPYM
Chain of Cyclin-dependent kinase 15 (Q96Q40 whole entry): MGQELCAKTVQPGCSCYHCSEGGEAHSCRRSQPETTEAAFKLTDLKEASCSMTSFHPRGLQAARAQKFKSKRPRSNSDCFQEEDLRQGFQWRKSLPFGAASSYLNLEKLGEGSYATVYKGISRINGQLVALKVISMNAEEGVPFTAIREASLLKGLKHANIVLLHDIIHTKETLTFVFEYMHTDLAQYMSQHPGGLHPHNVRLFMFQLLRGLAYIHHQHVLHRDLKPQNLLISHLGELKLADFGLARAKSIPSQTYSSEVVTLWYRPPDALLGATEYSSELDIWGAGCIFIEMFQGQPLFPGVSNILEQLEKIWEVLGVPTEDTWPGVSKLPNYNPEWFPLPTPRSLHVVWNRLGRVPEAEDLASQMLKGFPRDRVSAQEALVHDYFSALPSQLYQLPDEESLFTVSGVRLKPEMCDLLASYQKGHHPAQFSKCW
Chain of Ribosomal protein S6 kinase alpha-3 (P51812 whole entry, the tested form may be a part): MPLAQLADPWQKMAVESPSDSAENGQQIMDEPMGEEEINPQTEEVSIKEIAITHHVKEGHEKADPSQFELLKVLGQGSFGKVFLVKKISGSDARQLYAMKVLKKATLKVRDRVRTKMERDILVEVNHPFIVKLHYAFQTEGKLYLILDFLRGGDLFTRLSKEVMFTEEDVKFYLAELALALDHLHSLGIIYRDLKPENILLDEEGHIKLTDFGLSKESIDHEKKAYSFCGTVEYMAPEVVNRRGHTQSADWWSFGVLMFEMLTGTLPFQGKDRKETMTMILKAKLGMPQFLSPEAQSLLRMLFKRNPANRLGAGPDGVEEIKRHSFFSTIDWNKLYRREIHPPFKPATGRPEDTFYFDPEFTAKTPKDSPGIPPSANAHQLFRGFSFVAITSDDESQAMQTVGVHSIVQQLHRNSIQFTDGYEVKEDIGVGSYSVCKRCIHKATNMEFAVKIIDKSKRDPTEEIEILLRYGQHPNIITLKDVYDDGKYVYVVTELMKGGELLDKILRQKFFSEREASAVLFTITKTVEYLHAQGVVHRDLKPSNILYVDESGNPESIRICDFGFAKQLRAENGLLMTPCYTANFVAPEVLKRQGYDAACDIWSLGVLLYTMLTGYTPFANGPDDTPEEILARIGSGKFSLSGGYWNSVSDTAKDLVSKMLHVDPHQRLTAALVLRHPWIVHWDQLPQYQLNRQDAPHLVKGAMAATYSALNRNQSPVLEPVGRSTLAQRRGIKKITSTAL
Chain of Interleukin-1 receptor-associated kinase 4 (Q9NWZ3 whole entry): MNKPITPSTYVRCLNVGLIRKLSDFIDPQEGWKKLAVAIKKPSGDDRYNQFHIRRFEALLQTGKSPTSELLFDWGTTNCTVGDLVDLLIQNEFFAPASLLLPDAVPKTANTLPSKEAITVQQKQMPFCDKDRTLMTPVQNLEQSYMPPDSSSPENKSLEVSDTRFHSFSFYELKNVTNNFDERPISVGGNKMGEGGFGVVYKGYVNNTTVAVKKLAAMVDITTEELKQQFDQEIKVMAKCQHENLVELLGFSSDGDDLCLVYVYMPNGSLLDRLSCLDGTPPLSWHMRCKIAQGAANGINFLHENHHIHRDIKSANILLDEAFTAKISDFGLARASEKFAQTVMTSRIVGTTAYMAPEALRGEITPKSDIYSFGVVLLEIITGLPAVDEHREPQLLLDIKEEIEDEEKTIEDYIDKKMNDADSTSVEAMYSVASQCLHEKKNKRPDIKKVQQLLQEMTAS

Structure (SMILES): CCOc1cc(N2CCC(O)CC2)ccc1Nc1ncc2c(n1)N(C)c1ccccc1C(=O)N2C
- IC50 [1]: > 50 µM
- IC50 (IKK epsilon/TBK1): > 50 µM
- IC50 [2]: > 50 µM
- inhibition [3]: 17%
- inhibition [4]: -2.5%
- IC50 [5]: > 50 µM
- inhibition [6]: 6.7%
- IC50 [7]: > 50 µM
- inhibition [8]: -1.9%
- inhibition [9]: 11.5%
- inhibition (eIF-2-alpha kinase GCN2): 0.2%
- inhibition [10]: 15.9%

From ChEMBL document CHEMBL5661979, “Pharmacological inhibition of BMK1 suppresses tumor growth through promyelocytic leukemia protein” (Cancer Cell, 2010)
